# Screening results from PubChem BioAssay.
# A selection: hits, their analogues and other compounds. The true share with any hit is near 2.2%.
# CDK5 p35 inh: inhibitors of human CDK5/p35 kinase, primary screen, biochemical, single concentration | Recombinant CDK5/p35, ADP-Glo luminescence, 60 min | inhibition, % at 10 µM | Cyclin-dependent kinase 5 (Homo sapiens) + Cyclin-dependent kinase 5 activator 1 (Homo … | 330,000 tested, 0.01% active;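 active = highest replicate inhibition of at least 50% and at least 75% of replicates reaching 50%; inconclusive = only one of the two criteria met; inactive = both criteria failed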;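 also: plate controls were DMSO neutral control for no effect and GW8510 at 10 µM for full effect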
# CAL PDZ FP-1: untagged CAL PDZ binding inhibitors, primary screen, biochemical, fluorescence polarization, HTS. purified CAL PDZ, TMR-peptide fluorescence polarization, 1 h. inhibition, % at 24.9 µM. 300,000 tested, 0.92% active. AID 602252, 2012;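 active = mean inhibition of at least 30% with at least half of replicates also reaching 30%; inconclusive = no clear call, values can overlap the other calls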;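 also: 0% = DMSO neutral control and 100% = excess unlabeled competitor peptide PRC23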
# Dyrk1A ADPGlo: rat Dyrk1A kinase inhibitors, primary screen, biochemical, single point, plate reader. inhibition, % at 12.5 µM. ADP-Glo luminescence, NFATc1 peptide. AID 504441, 2011. 310,000 tested, 0.43% active. Dual specificity tyrosine-phosphorylation-regulated kinase 1A (Rattus norvegicus), Q63470; in the data active = inhibition above about 50%;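 also: plate controls were vehicle with enzyme for no effect and no enzyme for full effect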
# dFosB act-1: activators of delta FosB homodimer, primary screen, biochemical, fluorescence polarization, TAMRA-CDK5 oligo, single point | AID 493131, 2011 | activation, % at 25 µM | purified delta FosB; percent of positive-control signal above neutral wells | 340,000 tested, 0.99% active | Protein FosB (Mus musculus), P13346;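 active = mean activation above about 17%, with every replicate also reaching it, limit read from the data, passing the limit was not always enough; inconclusive = only one of the two conditions met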
# Rtt109 HAT inh: inhibitors of C. albicans Rtt109/Vps75 HAT, primary screen, biochemical, ThioGlo CoA-SH fluorescence, plate reader | 330,000 tested, 0.16% active | AID 540336, 2011 | Histone acetyltransferase RTT109 (Candida albicans (strain SC5314 / ATCC MYA-2876)), … | purified Rtt109/Vps75, 4 h | inhibition, % at 34.9 µM;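 active = inhibition of at least 50% in every replicate; inconclusive = best replicate reaches 50% inhibition but some replicates fall short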
# Target sequence (Q5AAJ8 whole entry, looked up): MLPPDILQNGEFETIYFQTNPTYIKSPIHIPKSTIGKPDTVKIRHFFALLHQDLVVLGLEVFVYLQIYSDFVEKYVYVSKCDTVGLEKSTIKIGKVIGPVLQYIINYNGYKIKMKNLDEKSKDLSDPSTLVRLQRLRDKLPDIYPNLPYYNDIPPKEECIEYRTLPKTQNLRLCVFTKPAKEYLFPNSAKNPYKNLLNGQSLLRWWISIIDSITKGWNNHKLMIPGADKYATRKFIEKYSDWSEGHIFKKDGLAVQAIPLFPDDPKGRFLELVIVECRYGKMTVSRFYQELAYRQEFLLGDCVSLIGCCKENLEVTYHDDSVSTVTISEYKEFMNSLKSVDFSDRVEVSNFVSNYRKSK
# CAL PDZ FP-2: CAL PDZ peptide-binding inhibitors, primary screen, biochemical, fluorescence polarization, Cer-tagged CAL PDZ, HTS | Golgi-associated PDZ and coiled-coil motif-containing protein (Homo sapiens), Q9HD26 | purified CAL PDZ, TMR-peptide fluorescence polarization, 1 h | inhibition, % at 20 µM | 330,000 tested, 0.02% active;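 active = highest replicate inhibition of at least 40%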;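 also: plate controls were DMSO neutral control wells for no effect and unlabeled competitor peptide control wells for full effect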
#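 Test system: tagged CAL PDZ domain / Buffer or medium: sodium phosphate/NaCl buffer pH 7.4 with TCEP, IgG, Thesit / Reagent: TMR-labelled reporter peptide T*-PRC34 bound in PDZ groove / Compound dosing: single point, 20 µM / Schedule: 1 h incubation at room temperature before polarization reading / Technique: fluorescence polarization (mP) / Benchmarks: unlabelled peptide, DMSO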
# dFosB act-2: activators of mouse delta FosB DNA binding, confirmation, biochemical, fluorescence polarization, TAMRA-CDK5 oligo, cherry-picked samples. purified delta FosB; normalised: neutral wells 0, positive control 100. activation, % at 24.9 µM. 2,400 tested, under 10 active. shares compounds with dFosB act-1;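 active = highest replicate activation at or above 34% and every replicate reaching that threshold; inconclusive = meets only one of the two criteria; inactive = meets neither criterion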;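 also: higher polarization means more probe DNA bound by delta FosB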
# * marks the source's active call; other numbers are inactive results; ? = inconclusive; . = not tested or not shown.
SMILES,CDK5 p35 inh,CAL PDZ FP-1,Dyrk1A ADPGlo,dFosB act-1,Rtt109 HAT inh,CAL PDZ FP-2,dFosB act-2
Cc1sc2ccc3sccc3c2[n+]1C,1,-5,3,0,?,-3,.
CCC(NC(=O)c1ccccc1NC(=O)c1ccco1)C(=O)NNC(=O)c1ccc(OC)cc1 (stereo not given),1,-6,-7,32*,-1,-4,2
CN(C)CCNc1ncnc2c1sc1nc(N3CCCC3)c3c(c12)CC(C)(C)OC3,-4,.,-7,?,-6,0,.
O=C(N/N=C/c1ccncc1)c1ccc(NC(=O)c2ccc(Cl)cc2)cc1,0,.,-3,65*,2,-7,-1
O=Cc1cn(-c2ccccc2)nc1-c1cc2cc(O)ccc2oc1=O,3,.,0,25*,11,-2,3
Cc1cc(-c2nc3ncccc3o2)ccc1NC(=S)NC(=O)c1ccco1,0,-6,-2,25*,-14,-2,0
CCC(C)(C)NC(=O)C(c1ccc(C)cc1)N(CC1CCCO1)C(=O)CCC(=O)Nc1ccccn1 (stereo not given),0,.,-2,-5,11,-1,.
CCCNc1c(NS(=O)(=O)c2ccc(C3CCCCC3)cc2)c(=O)oc2ccccc12,0,3,0,82*,3,0,1
CNc1c(NS(=O)(=O)c2ccc(Br)cc2)c(=O)oc2ccccc12,-3,2,1,99*,-11,-1,0
Cc1ccc(S(=O)(=O)N2CCN(S(=O)(=O)N(C)C)CC2)cc1,2,-4,5,-5,10,.,.
Cc1ccccc1/C=N/Nc1ccnc2cc(Cl)ccc12,3,-3,4,38*,-12,-2,1
CN(CC1CCCO1)S(=O)(=O)c1ccc(C(=O)NCc2ccccc2)cc1 (stereo not given),0,13,-5,-9,-4,-3,.
O=C(N/N=C/C=C/c1ccccc1[N+](=O)[O-])c1ccncc1,1,.,0,-4,6,0,.
O=C(NCCN1CCOCC1)c1cc2ccccc2o1,1,-3,-1,-6,-3,-2,.
O=C(COc1coc(CN2CCCc3ccccc32)cc1=O)Nc1ccc([N+](=O)[O-])cc1,1,-2,-2,28*,-4,-2,7
C[C@@]12C(=O)Nc3ccc(Br)cc3C(=O)N1[C@H]1c3cc(Br)ccc3OC[C@@H]1[C@@H]2c1ccccc1,-2,-1,-1,38*,9,-2,-7
COC(=O)C1=C(CS(=O)(=O)c2ccccc2)NC(=O)NC1c1ccc(OC)c(OC)c1 (stereo not given),0,0,1,1,1,-2,.
CCC(CC)C(=O)NCCc1ccc(OC)cc1,1,-5,10,0,0,-2,.
COc1ccc(Cl)cc1NC(=O)Cn1nnc(C(=O)NCCc2ccc(OC)c(OC)c2)c1N,0,-2,-3,38*,-1,-1,6
O=C(CCC(=O)OCC(=O)c1cccc([N+](=O)[O-])c1)Nc1cccc(Cl)c1Cl,2,-2,5,-2,-6,-1,.
O=C(N/C(=C/c1ccccc1F)C(=O)N1CCCCC1)c1ccccc1,-1,-7,0,1,4,-3,.
O=C(COC(=O)c1cc(S(=O)(=O)N2CCOCC2)ccc1Cl)NCc1ccc2c(c1)OCO2,0,-5,-3,-2,-3,0,.
COc1ccc(C)cc1NC(=O)CCC(=O)Nc1nnc(C2CCCCC2)s1,0,-4,-3,40*,9,-3,-8
O=C(CSc1nc(-c2cccs2)cc(C(F)(F)F)n1)NCc1ccccc1,-1,.,3,22*,-4,0,5
CSc1nsc(SCC(=O)Nc2ccc(F)cc2F)n1,1,-2,1,-7,3,-1,.
SMILES,CDK5 p35 inh,CAL PDZ FP-1,Dyrk1A ADPGlo,dFosB act-1,Rtt109 HAT inh,CAL PDZ FP-2,dFosB act-2
O=C(NCc1ccc2c(c1)OCO2)Nc1cccc(Cl)c1,0,-5,-4,5,-5,-1,.
CCOc1cc2[nH]c(=O)n(CCc3ccc(OC)c(OC)c3)c(=O)c2cc1OCC,-1,4,0,25*,4,-1,-13
O=C(N/N=C/C=C\c1ccccc1[N+](=O)[O-])c1cc(-c2ccc3ccccc3c2)n[nH]1,-1,-3,-2,25*,.,-3,2
CCn1nc(NC(=O)c2ccccn2)c2cc3cc(C)ccc3nc21,0,-5,-11,21*,-3,-1,-4
CC(C)C[C@@H](CN1CCCC1CN1C(=S)NC[C@@H]1Cc1ccc(O)cc1)N1C[C@H](Cc2ccccc2)N(CC2CCCCC2)C1=S (stereo not given in full),0,5,.,52*,-11,1,1
O=C(Cn1cnc2c(oc3nc4c(cc32)CCCC4)c1=O)Nc1ccccc1,-1,-5,-1,-8,-12,-3,.
CC1(c2nnc(-c3ccncc3)o2)CC(c2ccccc2)=NO1 (stereo not given),-8,-2,3,-2,-13,0,.
CCC(C)c1ccccc1NC(=O)COC(=O)c1ccc(N2CCCC2)c([N+](=O)[O-])c1 (stereo not given),0,-4,-4,2,-2,-1,.
CC(Nc1nc(-c2ccncc2)nc2ccccc12)c1ccccc1 (stereo not given),0,2,6,-12,-1,-6,.
COc1ccc(Nc2c3c(nc4ccccc24)CCC3)c(OC)c1,1,-5,3,-3,0,-2,.
Cc1cc(C)c(NC(=O)Nc2ccccc2C)c(Cl)c1,0,3,-3,20*,-4,0,2
COc1ccc(CNc2nc3c(c(=O)[nH]c(=O)n3C)n2Cc2ccccc2C)cc1,-4,-8,0,18*,-7,2,0
O=C(NNC(=O)c1cc(Br)c(Br)s1)c1csc(N2CCOCC2)n1,0,-3,4,44*,-9,-2,1
CCCn1c(N)c(C(=O)CSc2nc3ncc(Cl)cc3[nH]2)c(=O)[nH]c1=O,0,-5,-2,-6,9,0,.
